Experimental data pooled from the literature.
Lines come from different studies, so protocols differ. pEC50, pIC50: −log10 of the molar value.
Effect on: cell growth or viability

| Structure (SMILES) | cell line | assay | conditions | endpoint | value |
| --- | --- | --- | --- | --- | --- |
| CCCCc1nc(Cl)c(CO)n1Cc1ccc(-c2ccccc2-c2nn[nH]n2)cc1 | WI-38 | MTT | 72 h | pEC50 | 5.05 |
| COC(=O)c1c(C)ncn1CC(c1c[nH]c2ccccc12)c1c[nH]c2ccccc12 | HaCaT | MTS | 20 µM, 24 h | inhibition | 9.7% |
| C=CC(=O)N1CCC[C@@H](n2nc(-c3ccc(Oc4ccccc4)cc3)c3c(N)ncnc32)C1 | KU812 | – | 48 h | GI50 | 3.08 µM |
| COC(=O)c1c(C)ncn1CC(c1cn(C)c2ccccc12)c1cn(C)c2ccccc12 | HaCaT | MTS | 20 µM, 24 h | inhibition | 12.6% |
| CC(C)=CCC[C@](C)(O)[C@H]1CC[C@]2(C)[C@@H]1[C@H](O)C[C@@H]1[C@@]3(C)CC[C@H](O[C@@H]4O[C@H](CO)[C@@H](O)[C@H](O)[C@H]4O[C@@H]4O[C@H](CO)[C@@H](O)[C@H](O)[C@H]4O)C(C)(C)[C@@H]3CC[C@]12C | NCI-H358 | MTT | 72 h | IC20 | > 100 µM |
| Cc1c(-c2cccc(C(F)(F)F)c2)sc2[nH]c(=O)n([C@H](C)c3cccc4ccccc34)c(=O)c12 | HCC827 | – | 10 µM | inhibition | > 80% |
| COC(C)(C)CCC[C@](C)(O)[C@H]1CC[C@]2(C)[C@@H]1[C@H](O)C[C@@H]1[C@@]3(C)CC[C@H](O)C(C)(C)[C@@H]3CC[C@]12C | NCI-H358 | MTT | 72 h | IC20 | 4.48 µM |
| CCc1ncn(CC(c2c[nH]c3ccc(C)cc23)c2c[nH]c3ccc(C)cc23)c1C(=O)OC | HaCaT | MTS | 20 µM, 24 h | inhibition | 23% |
| COc1ccc(-c2ccc(-c3ccc(C(=N)N)nc3)s2)cc1Cl | SNB-19 | SRB | – | GI50 | 1.7 µM |
| Cc1cc(Nc2ncc(Cl)c(Nc3ccccc3S(=O)(=O)C(C)C)n2)c(OC(C)C)cc1C1CCNCC1 | KARPAS-299 | MTT | 0.06173 µg/mL, 72 h | inhibition | 62.4% |
| COc1cc(-c2ccc(-c3ccc(C(=N)N)nc3)s2)cc(OC)c1OC | CAKI-1 | – | – | GI50 | 1.59 µM |
| C[C@@H](Oc1cc(-c2cnn(C3CCNCC3)c2)cnc1N)c1c(Cl)ccc(F)c1Cl | KARPAS-299 | MTT | 1 µg/mL, 72 h | inhibition | 85.2% |
| COC(=O)c1c(C)ncn1CC(c1c[nH]c2cc(Br)ccc12)c1c[nH]c2cc(Br)ccc12 | HaCaT | MTS | 20 µM, 24 h | inhibition | 28.8% |
| Cc1cc(C)cc(COc2cc3c(cc2OCc2cc(C)cc(C)c2)[C@H]2C[C@](O)(Cc4cn(CCc5ccc(N)cc5)nn4)C[C@H](C)N2CC3)c1 | ASPC1 | MTT | – | pIC50 | 6.25 |
| CCOC(=O)c1c(C)ncn1CC(c1cn(C)c2ccc([N+](=O)[O-])cc12)c1cn(C)c2ccc([N+](=O)[O-])cc12 | HaCaT | MTS | 20 µM, 24 h | inhibition | 3.7% |
| Cc1cc(C)cc(COc2cc3c(cc2OCc2cc(C)cc(C)c2)C2CC(O)(Cc4cn(CCCCCCOc5ccc6c(c5)C(=O)N(C5CCC(=O)NC5=O)C6=O)nn4)CC(C)N2CC3)c1 (stereo not shown) | ASPC1 | MTT | – | pIC50 | 6.05 |
| CC(C)C[C@H](NC(=O)[C@H](Cc1ccccc1)NC(=O)c1cnccn1)B(O)O | ASPC1 | ATP luminescence | – | pIC50 | 7.64 |
| COc1ccc(Cn2cc(C[C@@]3(O)C[C@@H]4c5cc(OCc6cc(C)cc(C)c6)c(OCc6cc(C)cc(C)c6)cc5CCN4[C@@H](C)C3)nn2)cc1 | ASPC1 | MTT | – | pIC50 | 5.89 |
| COc1cc(Nc2nccc(-c3cnn4nc(OC)ccc34)n2)cc(C(F)(F)F)c1 | DV-90 | ATP luminescence | – | pIC50 | < 5.52 |
